ABCG2 block: human ABCG2 inhibition, ABCB1 as counter-screen | inhibition, % at 6.6 µM | AID 1325 | Q9UNQ0 | IgMXP3 cells, JC-1 efflux, flow cytometry | hit rate 0.1% among 190,000;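 active means inhibition above 80%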
Target sequence (Q9UNQ0 whole entry, looked up): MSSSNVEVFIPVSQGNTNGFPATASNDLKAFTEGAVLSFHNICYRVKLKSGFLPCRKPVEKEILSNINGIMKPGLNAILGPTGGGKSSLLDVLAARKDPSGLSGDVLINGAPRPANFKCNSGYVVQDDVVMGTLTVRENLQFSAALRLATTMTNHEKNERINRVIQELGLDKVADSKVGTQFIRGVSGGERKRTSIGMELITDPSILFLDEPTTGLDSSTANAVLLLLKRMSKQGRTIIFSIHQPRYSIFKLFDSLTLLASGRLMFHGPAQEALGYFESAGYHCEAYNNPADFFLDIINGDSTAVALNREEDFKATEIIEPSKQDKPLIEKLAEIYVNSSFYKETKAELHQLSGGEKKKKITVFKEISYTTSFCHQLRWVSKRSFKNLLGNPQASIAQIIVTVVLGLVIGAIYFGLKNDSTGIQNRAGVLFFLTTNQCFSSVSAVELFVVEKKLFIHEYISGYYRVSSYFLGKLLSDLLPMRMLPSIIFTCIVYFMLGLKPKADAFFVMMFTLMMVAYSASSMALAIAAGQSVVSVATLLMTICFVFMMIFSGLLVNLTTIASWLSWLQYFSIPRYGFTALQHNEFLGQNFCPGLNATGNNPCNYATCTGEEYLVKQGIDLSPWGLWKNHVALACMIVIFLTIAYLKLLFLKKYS
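Test system: IgMXP3 (ABCG2) plus far-red-tagged CCRF-Adr (ABCB1) cells / Amount: 3 million cells/mL in well / Reagent: JC-1 transporter substrate / Timing: 10 min compound exposure, 25 °C / Signal: flow cytometry, 530 nm JC-1 signal / Read-out: percent efflux inhibition, scaled nicardipine 100% to DMSO 0% / Benchmarks: nicardipine as high control, DMSO as low control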
Lmaj promast: inhibitors of Leishmania major promastigote growth. Leishmania major promastigotes, resazurin fluorescence viability. inhibition, % at 10 µM. hit rate 9% among 200,000. AID 1063; in the data active means inhibition above about 50%;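 further: promastigotes grown with compound for 44 hours at 28 °C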
ABCB1 inh: inhibitors of human ABCB1 transporter, ABCG2 counter-screen; P08183; CCRF-Adr cells, JC-1 efflux, flow cytometry; inhibition, % at 6.6 µM; hit rate 0.067% among 190,000; in the data active means inhibition above about 40%;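 further: higher value means more JC-1 retained so stronger ABCB1 efflux block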
WT yeast gro inh: growth inhibition of WT yeast, mitochondrial fusion screen; mitochondrial fusion phenotypic screen, WT strain; hit rate 2.1% among 190,000; inhibition, % at 10 µM; in the data active means inhibition above about 58%; tested in S. cerevisiae
RAM inhibit: yeast RAM network inhibition | S. cerevisiae dse1pr::URA3 reporter, 5-FOA growth OD615, 2 d; analog-sensitive cbk1-as2 kinase mutant strain | inhibition, % at 50 µM | hit rate 1.8% among 190,000 | AID 868;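 active means inhibition above a set limit, 3 SD over mean compound inhibition, cut at about 8.4% in these data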;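 further: inhibition rescues growth on 5-FOA so higher OD means more RAM inhibition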
Each line names hits and unclear results; the compound was inactive in the other large screens. Shown are actives, neighbours in structure and some others; about 12% of the full set was active somewhere.

CCc1cc2c3c(c1)C1(C(=O)N3C(C)(C)CC2C)C(C#N)=C(N)N2C(=C1C#N)Nc1ccccc12 (stereo not drawn)	none
c1ccc2c(CSc3ncnc4nc[nH]c34)cccc2c1	WT yeast gro inh 65
CNC(=S)N1N=C(c2ccc(C)cc2)CC1c1ccc(N(C)C)cc1 (stereo not drawn)	none
Cn1c(=O)cc(SCC(=O)NCCC2=CCCCC2)c2cc(Cl)ccc21	none
COC(=O)c1ccc(NC(=O)CCN2CCN(Cc3ccccc3)CC2)cc1	Lmaj promast 75
CCCCN(CCCC)CC(O)CN(c1cc([N+](=O)[O-])ccc1OC)S(=O)(=O)c1ccccc1 (stereo not drawn)	Lmaj promast 71.2
CN(Cc1ccccc1)c1ncc(C=O)s1	none
CC1(C)C2CC=C(/C=N/NC(=S)NCCc3ccccc3)C1C2 (stereo not drawn)	Lmaj promast 86.8, WT yeast gro inh 66.2
O=S(=O)(NC(=S)NC1CCCCC1)c1ccccc1	none
COc1ccc(CNC(=O)c2c(F)c(F)c(F)c(F)c2F)cc1	Lmaj promast 52.7
COc1ccc(-n2ncc3c(NCc4ccco4)ncnc32)cc1	WT yeast gro inh 68
O=C(NCC1CCCN(Cc2cccc(C(F)(F)F)c2)C1)c1ccc(F)cc1 (stereo not drawn)	Lmaj promast 80
CC(C)(C)NS(=O)(=O)c1ccc(CCC(=O)N2CCCC2)cc1	none
COC(=O)CSc1nc(N)c2c3c(sc2n1)C(c1ccccc1)SC(c1ccccc1)C3 (stereo not drawn)	Lmaj promast 85.2, WT yeast gro inh 66.9
COc1ccc2c(c1)-c1nc(/N=C/c3ccc(O)cc3)sc1CC2	none
Cc1ccccc1NC(=O)OCc1cccnc1Sc1ccc(Cl)cc1	RAM inhibit 9.9
CC(/C=N\N1CCN(Cc2ccc(C)cc2)CC1)=C\c1ccccc1	none
CCOc1ccc2cc(/C=C/C(=O)c3ccco3)c(Cl)nc2c1	Lmaj promast 64
CCN(CC)S(=O)(=O)c1cccc(C(=O)Nc2cc3oc4ccccc4c3cc2OC)c1	Lmaj promast 80
COc1ccc(NC2CS(=O)(=O)CC2NCc2ccccc2)cc1 (stereo not drawn)	none
O=C(CSc1ccc2c(c1)OCCO2)NCCc1ccc(Cl)cc1Cl	RAM inhibit 8.4
Cc1ccccc1Nc1nc(-c2cccnc2)nc2ccccc12	Lmaj promast 77.9
CCN1CCN(c2ncnc3c2sc(=S)n3-c2ccccc2)CC1	Lmaj promast 51.6
COc1cccc(OC)c1OCCCOc1ccc(C)cc1Br	WT yeast gro inh 67
Cc1cccc(OCCCC(=O)Nc2ccc(S(N)(=O)=O)cc2)c1C	none
Cn1cc(Br)c(C(=O)NC2CCCCC2)n1	none
COc1cc(NC(=O)Cn2nc(C(F)(F)F)c(Br)c2C)cc([N+](=O)[O-])c1	Lmaj promast 98.4
Cc1cccc(NCC(=O)N/N=C\c2cccc(Oc3ccccc3)c2)c1	none
O=C(N/N=C/c1ccc(COc2ccc(Br)cc2)o1)c1ccco1	none
Cc1ccccc1NC(=O)COC(=O)CNC(=O)c1sc2ccccc2c1Cl	Lmaj promast 87
CS(=O)(=O)N1CCC(C(=O)Nc2cccc([N+](=O)[O-])c2)CC1	none
Cc1cc(Oc2nc3c(C)cccn3c(=O)c2/C=C(\C#N)S(=O)(=O)c2ccc(Cl)cc2)ccc1Cl	Lmaj promast 79.6
S=C1NC2=C(CCC/C2=C\c2ccccc2)C(c2ccccc2)N1 (stereo not drawn)	none
COc1ccc(NC(=O)CC2(CC(=O)O)CCCC2)cn1	none
COc1ccc(C(=O)COc2cccc(NC(=O)c3ccco3)c2)cc1	Lmaj promast 58.9
O=C1c2cccc3c([N+](=O)[O-])ccc(c23)C(=O)N1c1ccccn1	Lmaj promast 100
COc1ccc(-c2csc(-c3ccccc3)n2)c(OC)c1	WT yeast gro inh 72.7
Cc1ccc(S(=O)(=O)CNC(=S)c2cccc(Cl)c2)cc1	WT yeast gro inh 69
O=C1C2C(C(=O)N1/N=C/c1cccc([N+](=O)[O-])c1)C1C=CC2C12CC2 (stereo not drawn)	none
COc1cccc(CN2CCN(c3nc4nonc4nc3N3CCCCC3)CC2=O)c1	none
CCOC(=O)C1CCCN(C(=O)c2cc(-c3ccc(F)cc3)nc3ccccc23)C1 (stereo not drawn)	none

Assay outcomes as filed in PubChem.
